Tests used:
Zea mays [1] = assay: Growth inhibition of glyphosate-resistant Zea mays (maize) measured 7 days post treatment; format: functional
Vigna unguiculata [2] = assay: Growth inhibition of Vigna unguiculata (cowpea) measured 14 days post treatment
Glycine max [3] = assay: Induction of shikimate accumulation in non glyphosate-resistant Glycine max (soybean) at growth inhibition I50 level rate measured 7 days post treatment (reference value: 27 ug/g tissue); format: functional
In short: (§1)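 Plants were sprayed in the greenhouse at each species' I50 rate, with Tween 20 controls. Shoots were harvested at 7 DAT and rinsed free of surface glyphosate. Shikimic acid was measured by HPLC on a C18 column after 0.45 µm filtration, with 100 µL injected, isocratic 98% H2O (pH 3.0)/2% MeOH, at 1 mL flow.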

Lolium multiflorum [4] = assay: Growth inhibition of Lolium multiflorum (Italian ryegrass) measured 7 days post treatment; format: functional
[5] = Drug level in glyphosate-resistant Glycine max (soybean) at growth inhibition I50 level rate measured 7 days post treatment; format: organism-based; settings: in vivo, read-out: Drug uptake
In short: (§2)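 Greenhouse plants (28/22 °C, 13 h photoperiod) were sprayed with glyphosate at each species' I50 rate, with Tween 20-treated controls. Shoots were cut at 7 DAT and rinsed to remove surface herbicide. Pooled ground tissue (1 g) was water-extracted twice with sonication, acidified, and washed with methylene chloride. Extracts were derivatized with heptafluorobutanol/TFAA (90 °C, 1 h) and measured by GC-MS against derivatized standards, in duplicate.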

Zea mays [6] = assay: Drug level in glyphosate-resistant Zea mays (maize) assessed as AMPA level at growth inhibition I50 level rate measured 7 days post treatment; format: organism-based; settings: in vivo, 168 h, BLD = below limit of detection; in short: as §2
[7] = Drug level in Desmanthus illinoensis (Illinois bundleflower) at growth inhibition I50 level rate measured 7 days post treatment; format: organism-based; settings: in vivo, read-out: Drug uptake; in short: as §2
Senna obtusifolia = assay: Growth inhibition of Senna obtusifolia (sicklepod) measured 14 days post treatment
[8] = test system: Pueraria montana var. lobata; assay: Ratio of compound to AMPA level in Pueraria montana var. lobata ( kudzu) at growth inhibition I50 level rate measured 7 days post treatment; format: organism-based; settings: in vivo, 168 h
In short: (§3)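 Greenhouse plants (28/22 °C, 13 h photoperiod) were sprayed at each species' I50 rate with Tween 20 controls. Shoots were clipped 7 DAT and washed free of surface herbicide. Pooled ground tissue (1 g) was extracted twice with water under sonication. Extracts were derivatized with heptafluorobutanol/trifluoroacetic anhydride (90 °C, 1 h). Glyphosate and AMPA were quantified by GC-MS against derivatized standard curves, in duplicate.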

Vigna unguiculata [9] = assay: Ratio of compound to AMPA level in Vigna unguiculata (cowpea) at growth inhibition I50 level rate measured 7 days post treatment; format: organism-based; settings: in vivo, 168 h; in short: as §3
Glycine max [10] = assay: Growth inhibition of non glyphosate-resistant Glycine max (soybean) measured 7 days post treatment; format: functional
[11] = test system: Pueraria montana var. lobata; assay: Induction of shikimate accumulation in Pueraria montana var. lobata ( kudzu) at growth inhibition I50 level rate measured 7 days post treatment (reference value: 188 ug/g tissue); format: functional; in short: as §1
Senna occidentalis [12] = assay: Growth inhibition of Senna occidentalis (coffee senna) measured 14 days post treatment
[13] = Drug level in Senna obtusifolia (sicklepod) at growth inhibition I50 level rate measured 7 days post treatment; format: organism-based; settings: in vivo, read-out: Drug uptake; in short: as §2
Glycine max [14] = assay: Growth inhibition of glyphosate-resistant Glycine max (soybean) measured 7 days post treatment; format: functional
Sesbania herbacea [15] = assay: Drug level in Sesbania herbacea assessed as AMPA level at growth inhibition I50 level rate measured 7 days post treatment; format: organism-based; settings: in vivo, 168 h, BLD = below limit of detection; in short: as §2
[16] = test system: Pueraria montana var. lobata; assay: Growth inhibition of Pueraria montana var. lobata ( kudzu) measured 7 days post treatment; format: functional
[17] = Drug level in Vigna unguiculata (cowpea) at growth inhibition I50 level rate measured 7 days post treatment; format: organism-based; settings: in vivo, read-out: Drug uptake; in short: as §2
Erigeron canadensis [18] = assay: Drug level in Conyza canadensis (horseweed) assessed as AMPA level at growth inhibition I50 level rate measured 7 days post treatment; format: organism-based; settings: in vivo, 168 h; in short: as §2
Lolium multiflorum [19] = assay: Drug level in Lolium multiflorum (Italian ryegrass) assessed as AMPA level at growth inhibition I50 level rate measured 7 days post treatment; format: organism-based; settings: in vivo, 168 h, BLD = below limit of detection; in short: as §2
[20] = Drug level in Conyza canadensis (horseweed) at growth inhibition I50 level rate measured 7 days post treatment; format: organism-based; settings: erigeron canadensis, in vivo; read-out: Drug uptake; in short: as §2
Sesbania herbacea [21] = assay: Induction of shikimate accumulation in Sesbania herbacea at growth inhibition I50 level rate measured 7 days post treatment (reference value: 266 ug/g tissue); format: functional; in short: as §1
[22] = Drug level in non glyphosate-resistant Glycine max (soybean) at growth inhibition I50 level rate measured 7 days post treatment; format: organism-based; settings: in vivo, read-out: Drug uptake; in short: as §2
[23] = Drug level in Abutilon theophrasti (velvetleaf) at growth inhibition I50 level rate measured 7 days post treatment; format: organism-based; settings: in vivo, read-out: Drug uptake; in short: as §2
Erigeron canadensis [24] = assay: Ratio of compound to AMPA level in Conyza canadensis (horseweed) at growth inhibition I50 level rate measured 7 days post treatment; format: organism-based; settings: in vivo, 168 h; in short: as §3
Glycine max [25] = assay: Ratio of compound to AMPA level in non glyphosate-resistant Glycine max (soybean) at growth inhibition I50 level rate measured 7 days post treatment; format: organism-based; settings: in vivo, 168 h; in short: as §3
[26] = Drug level in non glyphosate-resistant Zea mays (maize) at growth inhibition I50 level rate measured 7 days post treatment; format: organism-based; settings: in vivo, read-out: Drug uptake; in short: as §2
Senna occidentalis [27] = assay: Induction of shikimate accumulation in Senna occidentalis (coffee senna) at growth inhibition I50 level rate measured 7 days post treatment (reference value: 277 ug/g tissue); format: functional; in short: as §1
Glycine max [28] = assay: Drug level in glyphosate-resistant Glycine max (soybean) assessed as AMPA level at growth inhibition I50 level rate measured 7 days post treatment; format: organism-based; settings: in vivo, 168 h; in short: as §2
[29] = Drug level in Sesbania herbacea at growth inhibition I50 level rate measured 7 days post treatment; format: organism-based; settings: in vivo, read-out: Drug uptake; in short: as §2

O=C(O)CNCP(=O)(O)O [GLYPHOSATE]
I50 (Zea mays [1]): 93 gAi/ha
I50 (Vigna unguiculata [2]): 201 gAi/ha
Activity (Glycine max [3]): 15251 µg/g
I50 (Lolium multiflorum [4]): 220 gAi/ha
concentration at 168 h [5]: 5830 ng/g
Drug uptake (Zea mays [6]): BLD
concentration at 168 h [7]: 3270 ng/g
I50 (Senna obtusifolia): 252 gAi/ha
Ratio [8]: 19
Ratio (Vigna unguiculata [9]): 6
I50 (Glycine max [10]): 250 gAi/ha
Activity [11]: 8915 µg/g
I50 (Senna occidentalis [12]): 75 gAi/ha
concentration at 168 h [13]: 6410 ng/g
I50 (Glycine max [14]): 250 gAi/ha
Drug uptake (Sesbania herbacea [15]): BLD
I50 [16]: 77 gAi/ha
concentration at 168 h [17]: 26800 ng/g
Drug uptake (Erigeron canadensis [18]): 314 ng/g
Drug uptake (Lolium multiflorum [19]): BLD
concentration at 168 h [20]: 26300 ng/g
Activity (Sesbania herbacea [21]): 6828 µg/g
concentration at 168 h [22]: 25000 ng/g
concentration at 168 h [23]: 678 ng/g
Ratio (Erigeron canadensis [24]): 84
Ratio (Glycine max [25]): 38
concentration at 168 h [26]: 851 ng/g
Activity (Senna occidentalis [27]): 686 µg/g
Drug uptake (Glycine max [28]): 119 ng/g
concentration at 168 h [29]: 38600 ng/g

— ChEMBL document CHEMBL3046087, “Aminomethylphosphonic acid accumulation in plant species treated with glyphosate” (J Agric Food Chem, 2008)
